A short description of this data set: Toxicity liver stage against HepG2, at 10uM. The arrangement: test concentration 10 uM, cell line HepG2-A16-CD81EGFP. The settings on record: human, HepG2-A16-CD81EGFP cells; read-out: INHIBITION
It is filed as cell-based. The method in brief:
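Uninfected HepG2-A16-CD81EGFP cells, 3 × 10^3 per well, 1536-well, plated on prespotted compound at 10 μM final, parasite-free screening media added to match infected plates; puromycin 10 μM positive, DMSO 0.5% negative; run in parallel with 48 h PbLuc assay at 37 °C, 5% CO2; viability by CellTiter-Glo luminescence, normalized to controls.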
Take `CC(C)c1nc(CN2CCN(C(=O)CN3CCOCC3)CC2)no1`: the cytotoxicity at 10 µM was -7.8%.

Take `O=C(CCn1nc(C(=O)Nc2ccccc2)ccc1=O)Nc1nccs1`: the cytotoxicity at 10 µM is -2.83%.

In the case of `O=C1CCNc2cc3c(cc2CN1CC1CC1)OCO3`, the cytotoxicity at 10 µM was -5.83%.

Regarding `COc1ccc(-c2nc(C#N)c(N(C)C)o2)cc1S(=O)(=O)N(C)C`, the cytotoxicity at 10 µM was -7.19%.

Regarding `Cc1nc(C(=O)N2CCN(S(C)(=O)=O)CC2)c(-c2ccccc2)s1`, the cytotoxicity at 10 µM was found to be 3.23%.

Regarding `O=C1CSC(C(F)(F)F)c2c(O)nn(C3CCCC3)c2N1` (stereo not drawn), the cytotoxicity at 10 µM was found to be 3.49%.

For `CC(C)Cn1cnc2ccc(NC(=O)CCCn3cccn3)cc2c1=O`, the cytotoxicity at 10 µM was -4.06%.

In the case of `COc1cccc2sc(OC3CN(C(=O)C4=COCCO4)C3)nc12`, the cytotoxicity at 10 µM is 4.91%.

For `CC(C)N(C)C(=O)C1=NOC2(CCN(C(=O)c3cccn3C)C2)C1` (stereo not drawn), the cytotoxicity at 10 µM is -122%.

Regarding `Cc1cccc(Cn2c(=O)[nH]c3csnc3c2=O)c1`, the cytotoxicity at 10 µM was 3.46%.

For the compound `O=C1NC(c2ccccc2)=N[C@@]12CC[C@@H]1CN(Cc3ccco3)C[C@@H]12`, the cytotoxicity at 10 µM was -4.34%.

Regarding `CN1CC(Oc2ccc(Cl)cc2)=NC(SCC(=O)c2ccccc2)=N1`, the cytotoxicity at 10 µM was -0.731%.

`O=C(Nc1cc(-c2ccccn2)no1)C1CC1`: the cytotoxicity at 10 µM was -5.34%.

For the compound `CC(=O)N1CCC1c1cc(N2CCNC(=O)C2)nc(C)n1` (stereo not drawn), the cytotoxicity at 10 µM was -1.62%.

As to `Cc1noc(C2(C)CCCN(C(=O)C(C)C)C2)n1` (stereo not drawn), the cytotoxicity at 10 µM was -3.97%.

Turning to `NC(=O)c1cnc(-c2ccccc2)nc1CCNC(=O)CN1CCCC1`, the cytotoxicity at 10 µM was -1.25%.

`Cc1cc(-c2ccccc2C(=O)O)nc(C2CCCN2S(C)(=O)=O)n1` (stereo not drawn): the cytotoxicity at 10 µM was -3.67%.

On to `Cn1c(CN2CCCc3cc(F)cc(F)c32)cc(=O)n(C)c1=O`, for which the cytotoxicity at 10 µM is 17.3%.

In the case of `Cn1cc(C(O)CNC(=O)c2sccc2OC(F)F)cn1` (stereo not drawn), the cytotoxicity at 10 µM turned out to be 0.606%.

As for `CC(C(=O)NC1CC1)S(=O)(=O)Cc1nc(Cc2ccccc2)no1` (stereo not drawn), the cytotoxicity at 10 µM worked out at 5.42%.

Take `CN(C)c1nc(CNC(=O)NC2CCc3ccccc32)cs1` (stereo not drawn): the cytotoxicity at 10 µM is -3.41%.

In the case of `CCN(CC)S(=O)(=O)NC1CCN(c2ccc(OC)cc2)CC1`, the cytotoxicity at 10 µM was found to be 3.38%.

On to `CCN(CC1CCOC1)C(=O)Cn1nnn(-c2cccs2)c1=O` (stereo not drawn), for which the cytotoxicity at 10 µM was -49.7%.

On to `CCn1ccnc1CNCc1ccc(C)cc1OC(C)(C)C`, for which the cytotoxicity at 10 µM was 1.03%.

As for `CSCc1cc(F)ccc1CNC(=O)N1CCOCC1`, the cytotoxicity at 10 µM stood at 8.06%.

Consider `CC1CCCN(CCCNC(=O)c2cn(C)nc2-c2cccnc2)C1` (stereo not drawn), for which the cytotoxicity at 10 µM was -3.24%.

`CC(CCc1ccccc1F)C(=O)NS(C)(=O)=O` (stereo not drawn): the cytotoxicity at 10 µM stood at 3.12%.

As for `O=C1CCCN1Cc1nnc(SCc2ccc3c(c2)CCC3)o1`, the cytotoxicity at 10 µM was 2.03%.

Consider `Cc1ccc(-c2noc(CN3CCC(c4ccn[nH]4)CC3)n2)cc1`, for which the cytotoxicity at 10 µM was found to be 12.6%.

On to `O=S(=O)(CCNCc1ccc(Cl)cc1)N1CCOCC1`, for which the cytotoxicity at 10 µM came out at 4.68%.

For `CCc1noc(CN(Cc2cccs2)C2CC2)n1`, the cytotoxicity at 10 µM is 1.44%.

Take `O=C(O)c1nnn(-c2cccc(C(F)(F)F)c2)c1C1CC1`: the cytotoxicity at 10 µM is -2.02%.

As to `CC(C)c1nnc2n1CC(CNCc1nc3ccccc3o1)CC2` (stereo not drawn), the cytotoxicity at 10 µM is -1.85%.

`Cc1cccc(N(CCC(N)=O)C(=O)c2cnccn2)c1`: the cytotoxicity at 10 µM is -1.74%.

`CCc1nc(C(=O)N2CCN(Cc3ccc(Cl)cc3)CC2)c[nH]1`: the cytotoxicity at 10 µM was -6.85%.

`CNC(=O)NC(=O)CN1CCN(CC(F)(F)F)CC1(C)C`: the cytotoxicity at 10 µM turned out to be 10.7%.

`CN(C)C(=O)c1ccccc1NC(=O)N(C)Cc1ccccc1O`: the cytotoxicity at 10 µM was -1.03%.

With `CCCN(CC1CC1)C(=O)CN1CCCC1c1cnn(C)c1` (stereo not drawn), the cytotoxicity at 10 µM is 2.45%.

On to `CN(c1nc(CSc2nnc(Cn3cncn3)o2)cs1)C1CC1`, for which the cytotoxicity at 10 µM worked out at 6.6%.

With `Cc1cc(NC(=O)CN(c2ccccc2)C(C)C)on1`, the cytotoxicity at 10 µM was -1.54%.

Consider `CCCC(=O)NC(C)(C)Cc1ccccc1OC`, for which the cytotoxicity at 10 µM amounted to 5.55%.

In the case of `CS(=O)(=O)Cc1ccc(CNc2ncc(C#N)cc2Cl)cc1`, the cytotoxicity at 10 µM stood at 3.47%.

As for `CN(Cc1ccco1)C(=O)CN1CCN(C)c2ccccc2C1`, the cytotoxicity at 10 µM was -7.2%.

For `CC1(C)CN(C(=O)c2ccc3nncn3c2)CCS1`, the cytotoxicity at 10 µM was -4.5%.

Turning to `CCc1nc(CC)n(CC(=O)NCc2cccc(C)c2)n1`, the cytotoxicity at 10 µM was -2.25%.

Turning to `CCCNC(c1cccnc1)c1ccc(F)cc1F` (stereo not drawn), the cytotoxicity at 10 µM is -2%.

For `CC(C)N(CCCNC(=O)C1CCOCC1)S(C)(=O)=O`, the cytotoxicity at 10 µM was 0.617%.

`COCCNC(=O)Cn1cc(NC(=O)c2cc(Cl)c(Cl)n2C)cn1`: the cytotoxicity at 10 µM was -4.01%.

`O=C(c1cc(F)ccc1Br)N1CCN(C(=O)C2CC2)CC1`: the cytotoxicity at 10 µM stood at 4.9%.

Regarding `N#CCCCn1nnnc1Cc1ccc(Br)cc1`, the cytotoxicity at 10 µM was 1.56%.

For `Cc1ccc(C2CSCCN2C(=O)c2ccoc2C)o1` (stereo not drawn), the cytotoxicity at 10 µM stood at 13.8%.

Take `CCS(=O)(=O)N1CCN(C(C)c2ncc(-c3ccccc3)o2)CC1` (stereo not drawn): the cytotoxicity at 10 µM worked out at 3.44%.

Turning to `CCC[C@@H](NC(N)=O)C(=O)N1CCc2ccccc2CC1`, the cytotoxicity at 10 µM is 7.79%.

With `CCOCC1CN(S(=O)(=O)c2cccc(C)c2)Cc2nccn2C1` (stereo not drawn), the cytotoxicity at 10 µM is -108%.

Consider `O=C(c1ccnn1-c1ccc2ccccn12)N1CCOCC1`, for which the cytotoxicity at 10 µM was -108%.

On to `CN(C)c1nccc(-c2cnc(N(C)C)[nH]c2=O)n1`, for which the cytotoxicity at 10 µM was -1.17%.

In the case of `CC(C)NC(=O)NCc1cc(-c2cccc(Cl)c2)nn1C`, the cytotoxicity at 10 µM was 3.66%.

For `COc1cc(OC)cc(-n2ccnc2-c2cc3n(n2)CCNC3)c1`, the cytotoxicity at 10 µM is -12.2%.

With `CN(C)C1CCCN(C(=O)c2cccc(-c3ncc[nH]3)c2)CC1` (stereo not drawn), the cytotoxicity at 10 µM was 4.2%.

As to `Cc1cnc(CNC(=O)CC2CCc3ccccc32)cn1` (stereo not drawn), the cytotoxicity at 10 µM was -0.862%.

Turning to `CCCn1c(C)c(CC(=O)NCC(C)O)c2c1CC(C)(C)CC2=O` (stereo not drawn), the cytotoxicity at 10 µM is -7.57%.

Regarding `Cc1nc(CC(=O)N2CCCC2c2nc(C(C)C)no2)cs1` (stereo not drawn), the cytotoxicity at 10 µM was 4.33%.

Consider `CSCC(=O)N1CCc2[nH]nc(-c3ccc4c(c3)OCO4)c2C1`, for which the cytotoxicity at 10 µM is -139%.

`CCCn1ccnc1CN1CC[C@@H](NC(=O)c2cccnc2)[C@H](O)C1`: the cytotoxicity at 10 µM was -7.31%.

In the case of `Cc1cnc(C(=O)N2CCN(C(=O)CC(C)C)[C@@H]3CS(=O)(=O)C[C@@H]32)cn1`, the cytotoxicity at 10 µM was -3.06%.

Turning to `O=C(c1ccc(S(=O)(=O)N2CCNCC2)cc1)N1CCCC(O)C1` (stereo not drawn), the cytotoxicity at 10 µM turned out to be 8.48%.

With `CCN(Cc1cnn(C)c1)C[C@H]1CC[C@@H](Cc2ccc(C)nc2)O1`, the cytotoxicity at 10 µM was 5.24%.

`CC(=O)N1CCc2[nH]cnc2C1C1=CCCN(CCn2cccc2)C1` (stereo not drawn): the cytotoxicity at 10 µM turned out to be 0.375%.

`O=C(Nc1ccc(F)cc1)C1CNCCN1C(=O)CSc1ccncc1` (stereo not drawn): the cytotoxicity at 10 µM was -0.316%.

`CC(C)n1cc(CN(Cc2ccsc2)CC2CCCO2)cn1` (stereo not drawn): the cytotoxicity at 10 µM was -7.89%.

As to `Cc1ccc(Oc2ncccc2CNC(=O)C2COC(=O)N2)c(F)c1F` (stereo not drawn), the cytotoxicity at 10 µM came out at 1.82%.

For the compound `COCCN1CCC(CNc2nccc(-c3cnn(C)c3)n2)CC1`, the cytotoxicity at 10 µM was -130%.

With `Cc1ccc(C(=O)N2CCCC(N)CC2)cc1N1CCNC1=O` (stereo not drawn), the cytotoxicity at 10 µM is -4.35%.

In the case of `Cc1cnccc1NCCNC1CCSCC1`, the cytotoxicity at 10 µM is -9.44%.

Consider `Cc1c(-c2c(-c3ccccc3)ncn2[C@H](CO)C(=O)O)cnn1C`, for which the cytotoxicity at 10 µM came out at 4.28%.

As to `COCCN(C)C[C@@H]1CN(C(=O)c2ccc(C)c(Cl)c2)C[C@@H]1CO`, the cytotoxicity at 10 µM was -0.678%.

Regarding `CCCNC(=O)C(C)Oc1ccc(F)cc1` (stereo not drawn), the cytotoxicity at 10 µM is -3.76%.

As to `CCCN1CCC(Cc2noc(-c3cc4cccnc4nc3C)n2)CC1`, the cytotoxicity at 10 µM was -0.749%.

Regarding `CCCS(=O)(=O)N1C[C@H]2OC(=O)N(CCc3cccc(Cl)c3)[C@H]2C1`, the cytotoxicity at 10 µM is -2.12%.

Regarding `CN(C)C(=O)c1ccc2c(c1)N(C)C(CC(=O)NC(C)(C)CO)CO2` (stereo not drawn), the cytotoxicity at 10 µM amounted to 8.38%.

On to `CCC(CO)N(Cc1ccccn1)C(=O)c1ccc2c(c1)CCO2` (stereo not drawn), for which the cytotoxicity at 10 µM is -14.2%.

Regarding `CN(Cc1ccon1)C(=O)C1CC(=O)N(Cc2ccncc2)C1` (stereo not drawn), the cytotoxicity at 10 µM was -0.368%.

On to `c1ccc(Cc2noc(CN3CCOC(Cn4cncn4)C3)n2)cc1` (stereo not drawn), for which the cytotoxicity at 10 µM worked out at 1.28%.

Take `Cc1nc(C2CCCN2CC(=O)N(C)Cc2ccsc2)no1` (stereo not drawn): the cytotoxicity at 10 µM is -8.21%.

On to `CC(C(=O)NCc1ccnc(N2CCCC2)c1)n1cccn1` (stereo not drawn), for which the cytotoxicity at 10 µM is 0.309%.

On to `CCn1cnnc1C1CCN(C(=O)c2cc3c(s2)CCCC3)CC1`, for which the cytotoxicity at 10 µM was -1.76%.

In the case of `CCCc1noc(CCC(=O)N2CCCC2c2ccncc2)n1` (stereo not drawn), the cytotoxicity at 10 µM was -2.42%.

On to `c1cnn(-c2ccc(CN3CCCC(Cn4cncn4)C3)cc2)c1` (stereo not drawn), for which the cytotoxicity at 10 µM was -2.63%.

Consider `CCc1n[nH]c(C2CN(Cc3nnc(C4CC4)o3)CCO2)n1` (stereo not drawn), for which the cytotoxicity at 10 µM was -14.3%.

Regarding `Cc1nc(CN2CCCC(N(C)Cc3nccn3C)C2)no1` (stereo not drawn), the cytotoxicity at 10 µM is -16.8%.

On to `Cc1nc(C(=O)N2CCCC2c2c(C)nn(C)c2C)cs1` (stereo not drawn), for which the cytotoxicity at 10 µM is -15.8%.

With `CCn1cc(CN2CCCN(C(=O)CCCn3cncn3)CC2)cn1`, the cytotoxicity at 10 µM was -12.5%.

As for `Cc1cn2c(n1)CCC(NC(=O)c1ccc(CS(C)(=O)=O)o1)C2` (stereo not drawn), the cytotoxicity at 10 µM is -5%.

Consider `c1nnc(Nc2cncc(C3CCCN3)n2)s1` (stereo not drawn), for which the cytotoxicity at 10 µM is 3.58%.

As to `CC(C)c1nn(C)c(N(C)C)c1CNC1CCN(C2CC2)CC1`, the cytotoxicity at 10 µM amounted to 5.6%.

For `CC(C)N(CC(=O)O)Cc1cccc(Br)c1`, the cytotoxicity at 10 µM was -8.67%.

`CN(C)C(=O)COCc1nn(C)c2c1CCN(Cc1ccco1)C2`: the cytotoxicity at 10 µM was -131%.

In the case of `Cc1cnn(CC2CN(C=C3NN=C(c4occc4C)O3)CCO2)c1` (stereo not drawn), the cytotoxicity at 10 µM is -2.9%.

Source of the values: ChEMBL document CHEMBL4513216, “Probing the Open Global Health Chemical Diversity Library for Multistage-Active Starting Points for Next-Generation Antimalarials” (ACS Infect Dis, 2020).
